In ChEMBL document CHEMBL1782036, “Atovaquone derivatives as potent cytotoxic and apoptosis inducing agents” (Bioorg Med Chem Lett, 2009) one finds IC50 and Activity data, which are given here for 15 compounds.

For assay [1], the system named is DU-145. As to the kind of experiment: Growth inhibition of human DU145 cells after 72 hrs by MTT assay. In kind it is functional, cell-based. The settings on record: DU-145, 72 h. The method, boiled down:
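Du145 human prostate carcinoma cells were screened by MTT cell-growth inhibition assay. IC50 values are means of three experiments.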
On the technique in general: Tetrazolium assays rely on reduction of a dye to a coloured formazan, in cell work by metabolically active cells.

For the next assay, the system named is HT-29. The experiment in a line: Antiproliferative activity against human HT-29 cells after 72 hrs by MTT assay. In kind it is functional, cell-based. The settings on record: HT-29, 72 h.
Another assay relates to IMR-90. As to the kind of experiment: Antiproliferative activity against human IMR90 cells after 72 hrs by MTT assay. In kind it is cell-based. The settings on record: IMR-90, 72 h.
For the next assay, the system named is SGC-7901. As to the kind of experiment: Antiproliferative activity against human SGC7901 cells after 72 hrs by MTT assay. In kind it is functional, cell-based. The settings on record: SGC-7901, 72 h.
In a further assay the test system is HT-1080. As to the kind of experiment: Antiproliferative activity against human HT1080 cells after 72 hrs by MTT assay. Type of assay: functional, cell-based. The settings on record: HT-1080, 72 h.
In assay [2] the test system is DU-145. As to the kind of experiment: Induction of apoptosis in human DU145 cells at 10 uM assessed as dead cell level after 72 hrs by AnnexinV conjugated 7- AAD staining by flow cytometry. Type of assay: functional. The essentials:
(§1)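 Du145 human prostate carcinoma cells exposed to compound for 72 h, then stained with Annexin V and 7-AAD and analysed by flow cytometry. Annexin V detects phosphatidylserine externalised to the outer membrane leaflet, and 7-AAD enters only membrane-compromised cells. Dead cells were those positive for both stains. Untreated cells served as control.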
Background: A flow cytometer gives signals particle by particle.

Assay [3] deals with DU-145. The experiment in a line: Induction of apoptosis in human DU145 cells at 5 uM assessed as live cell level after 72 hrs by AnnexinV conjugated 7- AAD staining by flow cytometry. Type of assay: functional. The essentials:
(§2)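 Du145 cells were treated for 72 h and stained with Annexin V conjugate plus 7-AAD. Flow cytometry read PS externalization and membrane integrity, scoring cells as live (double negative), early apoptotic, or late apoptotic/necrotic (double positive). Untreated cells served as the control.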

For assay [4], the system named is DU-145. The experiment in a line: Induction of apoptosis in human DU145 cells at 10 uM assessed as live cell level after 72 hrs by AnnexinV conjugated 7- AAD staining by flow cytometry. In kind it is functional. The method, boiled down:
as §2

The subject of assay [5] is DU-145. The experiment in a line: Induction of apoptosis in human DU145 cells at 10 uM assessed as early apoptosis level after 72 hrs by AnnexinV conjugated 7- AAD staining by flow cytometry. Type of assay: functional. The essentials:
as §2

The test system of a further assay is MOLT-4. The experiment in a line: Antiproliferative activity against human MOLT4 cells after 72 hrs by MTT assay. Type of assay: functional, cell-based. The settings on record: MOLT-4, 72 h.
A short description of assay [6]: Antiproliferative activity against human L78 cells after 72 hrs by MTT assay. In kind it is functional, cell-based. The settings on record: L78, 72 h.
Assay [7] relates to DU-145. The experiment in a line: Induction of apoptosis in human DU145 cells at 5 uM assessed as dead cell level after 72 hrs by AnnexinV conjugated 7- AAD staining by flow cytometry. In kind it is functional. The essentials: as §1
The subject of the next assay is MCF7. As to the kind of experiment: Antiproliferative activity against human MCF7 cells after 72 hrs by MTT assay. The settings on record: MCF7, 72 h. In kind it is functional, cell-based.
A further assay has as its system HeLa. The experiment in a line: Antiproliferative activity against human HeLa cells after 72 hrs by MTT assay. Type of assay: functional, cell-based.
The test system of assay [8] is DU-145. As to the kind of experiment: Induction of apoptosis in human DU145 cells at 5 uM assessed as early apoptosis level after 72 hrs by AnnexinV conjugated 7- AAD staining by flow cytometry. In kind it is functional. The method, boiled down:
as §2

A further assay concerns OS-RC-2. The experiment in a line: Antiproliferative activity against human OS-RC2 cells after 72 hrs by MTT assay. The settings on record: OS-RC-2, 72 h. In kind it is functional, cell-based.
For the next assay, the system named is U-251. The experiment in a line: Antiproliferative activity against human U251 cells after 72 hrs by MTT assay. Type of assay: functional, cell-based. The settings on record: U-251, 72 h.
For another assay, the system named is A549. The experiment in a line: Antiproliferative activity against human A549 cells after 72 hrs by MTT assay. The settings on record: A549, 72 h. In kind it is functional, cell-based.
The subject of assay [9] is DU-145. The experiment in a line: Induction of apoptosis in human DU145 cells at 5 uM assessed as late apoptosis/ necrotic cells level after 72 hrs by AnnexinV conjugated 7- AAD staining by flow cytometry. In kind it is functional. The method, boiled down:
as §2

The subject of the next assay is KB. The experiment in a line: Antiproliferative activity against human KB cells after 72 hrs by MTT assay. In kind it is functional, cell-based.
A further assay has as its system HepG2. As to the kind of experiment: Antiproliferative activity against human HepG2 cells after 72 hrs by MTT assay. In kind it is functional, cell-based. The settings on record: HepG2, 72 h.
Assay [10] relates to DU-145. The experiment in a line: Induction of apoptosis in human DU145 cells at 10 uM assessed as late apoptosis/ necrotic cells level after 72 hrs by AnnexinV conjugated 7- AAD staining by flow cytometry. In kind it is functional. The essentials: as §2

Structures are written as SMILES. Where only a bound is given, the exact number is not on record here.

On to `O=C1C=C(N2CCC(c3ccc(Cl)cc3)CC2)C(=O)c2ccccc21`, for which the IC50 (commonly the concentration that inhibits the measured activity by half) in the assay with DU-145 [1] was found to be 7.3 µM. This lies in the single-digit micromolar range.

In the case of `O=C1C=C(N2CCC(c3ccc(Cl)cc3)CC2)C(=O)c2c(O)cccc21`, the IC50 in the assay with HT-29 is 6.9 µM; with IMR-90, more than 50 µM; in the assay on SGC-7901, more than 50 µM; with HT-1080, 22.4 µM; with MOLT-4 it was more than 50 µM; in assay [6], 40.6 µM. Also, the IC50 is 20.5 µM with MCF7; 18.2 µM in the assay with HeLa; 5.2 µM with OS-RC-2; 6.1 µM in the assay with U-251; 17.2 µM in the assay on A549; 14 µM in the assay with KB. Moreover, the IC50 with HepG2 came to 5.4 µM; in the assay with DU-145 [1], 2.6 µM. For the same compound, the Activity with DU-145 [2] was 1.21%; in the assay with DU-145 [3] it was 52.14%; in the assay on DU-145 [4], 1.95%; in the assay on DU-145 [5], 8.88%; in the assay on DU-145 [7], 4.69%; with DU-145 [8], 7.22%. Also, the values for the Activity with DU-145 [9] and in the assay with DU-145 [10] were 35.95% and 87.96%, respectively.

`O=C1C=C(N2CCN(c3ccccc3)CC2)C(=O)c2ccccc21` had an IC50 with DU-145 [1] of 9.9 µM.

With `O=C1C=C(N2CCN(c3ccccc3Cl)CC2)C(=O)c2c(O)cccc21`, the IC50 in the assay with HT-29 was 1.4 µM; in the assay with IMR-90 it was 16.9 µM; with SGC-7901, 8.2 µM; with HT-1080, 5.8 µM; with MOLT-4, 27.6 µM; in [6], 5.2 µM. For the same compound, the IC50 with MCF7 was 23.8 µM; with HeLa, 7.2 µM; in the assay with OS-RC-2, 2.5 µM; in the assay on U-251, 8 µM; in the assay on A549, 4.5 µM; in the assay with KB it was 4.4 µM. Also, the IC50 with HepG2 worked out at 7.7 µM; in the assay with DU-145 [1], 2.3 µM.

In the case of `Cc1ccccc1N1CCN(C2=CC(=O)c3ccccc3C2=O)CC1`, the midpoint of inhibition with DU-145 [1], the IC50, lay at 5.7 µM.

Consider `COc1ccc(N2CCN(C3=CC(=O)c4ccccc4C3=O)CC2)cc1OC`, for which inhibition in the assay on DU-145 [1] was half-maximal at 17.8 µM (IC50).

On to `O=C1C=C(N2CCN(c3ccc(F)c(Cl)c3)CC2)C(=O)c2ccccc21`, for which the IC50 in the assay with DU-145 [1] is 32.2 µM. Compared with the last compound, the IC50 is about 1.8-fold higher.

Consider `O=C1C=C(N2CCN(c3ccccc3Cl)CC2)C(=O)c2ccccc21`, for which the IC50 with HT-29 was 18.9 µM; in the assay with IMR-90, more than 50 µM; in the assay on SGC-7901, 41.8 µM; with HT-1080 it was 15.4 µM; with MOLT-4 it was more than 50 µM; in assay [6], 28.8 µM. The IC50 in the assay on MCF7 was 10.3 µM; in the assay on HeLa it was 11.3 µM; in the assay on OS-RC-2, 8.9 µM; in the assay with U-251, 30.8 µM; in the assay on A549, 10.3 µM; in the assay on KB it was 3.7 µM. Besides, the IC50 was 11.1 µM with HepG2 and 2.9 µM in the assay on DU-145 [1]. The Activity was determined as 3.1% in the assay on DU-145 [2]; 91.36% in the assay with DU-145 [3]; 85.3% with DU-145 [4]; 1.89% in the assay on DU-145 [5]; 3.99% in the assay on DU-145 [7]; 1.01% with DU-145 [8]. In addition, the values for the Activity in the assay with DU-145 [9] and with DU-145 [10] were 3.65% and 9.71%, respectively.

`COc1ccc(N2CCN(C3=CC(=O)c4ccccc4C3=O)CC2)cc1` registered an IC50 in the assay with DU-145 [1] of 46.1 µM.

As to `COc1ccccc1N1CCN(C2=CC(=O)c3ccccc3C2=O)CC1`, inhibition with DU-145 [1] was half-maximal at 8 µM (IC50).

In the assay on DU-145 [1], `Cc1cccc(N2CCN(C3=CC(=O)c4ccccc4C3=O)CC2)c1` displayed a 50% inhibitory concentration (IC50) of 7.4 µM.

For `O=C1C=C(N2CCN(c3ccc(Br)cc3)CC2)C(=O)c2ccccc21`, the IC50 in the assay with DU-145 [1] is more than 50 µM.

For the compound `COc1ccccc1N1CCN(C2=CC(=O)c3cccc(O)c3C2=O)CC1`, the IC50 is 2.8 µM in the assay on HT-29; more than 50 µM with IMR-90; 6.8 µM in the assay on SGC-7901; 5.1 µM with HT-1080; 25.8 µM with MOLT-4; 4.6 µM in assay [6]. In addition, the IC50 is 5.6 µM in the assay with MCF7; 6.5 µM in the assay with HeLa; 1.9 µM in the assay on OS-RC-2; 4.4 µM in the assay on U-251; 3.6 µM in the assay on A549; 2.8 µM in the assay with KB. The half-inhibitory concentration (IC50) in the assay on HepG2 was 3.9 µM; in the assay with DU-145 [1], 1.8 µM. Besides, the Activity with DU-145 [2] turned out to be 3.4%; in the assay on DU-145 [3], 46.26%; in the assay with DU-145 [4], 23.55%; in the assay with DU-145 [5], 10.13%; in the assay with DU-145 [7] it was 5.08%; with DU-145 [8], 5.88%. Besides, the Activity with DU-145 [9] is given as 42.79%; in the assay on DU-145 [10] it was 62.93%.

Take `COc1cccc2c1C(=O)c1c(O)c3c(c(O)c1C2=O)C[C@@](O)(C(=O)CO)C[C@@H]3O[C@H]1C[C@H](N)[C@H](O)[C@H](C)O1` [DOXORUBICIN]: the IC50 in the assay with HT-29 stood at 1.3 µM; with IMR-90, 1 µM; in the assay with SGC-7901, 0.9 µM; in the assay on HT-1080, 0.1 µM; in the assay on MOLT-4 it was 0.002 µM; in [6], 2.4 µM. Further, the values for the IC50 in the assay with OS-RC-2 and in the assay with U-251 were 5.4 µM and 0.6 µM, respectively.

For `COc1cc(N2CCN(C3=CC(=O)c4ccccc4C3=O)CC2)cc(OC)c1OC`, the midpoint of inhibition with DU-145 [1], the IC50, lay at 11.6 µM. That is a double-digit micromolar value.
